Assay results of several laboratories.
Protocols differ between the studies behind these lines.
Cell line: NCI-H522
Observed: cell growth or viability

SMILES	technique	tested at	time	measurement	result
COc1ccc(-c2ccc(-c3ccc(C(=N)N)nc3)s2)cc1	SRB			GI50	1900 nM
COc1ccc(C2=Nn3c(NN=C4C(=O)Nc5ccc(OC)cc54)nnc3SC2)cc1	SRB	10 µM		inhibition	25%
COc1ccc(C(=O)/C=C/c2cccc(Br)c2)cc1S(N)(=O)=O	SRB		48 h	GI50	1600 nM
O=C1NC(=NCc2cccs2)S/C1=C\c1ccc2ncccc2c1				IC50	> 10000 nM
COc1ccc(C(=O)/C=C/c2cccnc2)cc1S(N)(=O)=O	SRB		48 h	GI50	10500 nM
Cc1n(Cc2ccc3ccccc3n2)cc[n+]1Cc1ccc2ccccc2c1	SRB			TGI	1460 nM
COc1ccccc1/C=C/C(=O)c1ccc(OC)c(S(N)(=O)=O)c1	SRB	10 µM		inhibition	110%
CCc1n(Cc2ccc3ccccc3n2)cc[n+]1Cc1ccc2ccccc2c1	SRB			TGI	986 nM
COc1ccc(C2=Nn3c(NN=C4C(=O)Nc5ccc(Cl)cc54)nnc3SC2)cc1	SRB	10 µM		inhibition	34%
c1ccc(-c2n(Cc3ccc4ccccc4c3)cc[n+]2Cc2ccc3ccccc3c2)cc1	SRB			TGI	2580 nM
COc1ccc(C(=O)/C=C/c2ccccc2Br)cc1S(N)(=O)=O	SRB		48 h	GI50	1800 nM
CCCc1n(Cc2ccc3ccccc3n2)cc[n+]1Cc1ccc2ccccc2c1	SRB			TGI	1130 nM
Cc1cc(C)n(C(=S)[S][Au][PH](CCCCCC[PH]([Au][S]C(=S)n2nc(C)cc2C)(c2ccccc2)c2ccccc2)(c2ccccc2)c2ccccc2)n1	SRB			GI50	1240 nM
